This passage reports IC50 and inhibition results from ChEMBL document CHEMBL5143667, “Identification of Aloe-derived natural products as prospective lead scaffolds for SARS-CoV-2 main protease (Mpro) inhibitors” (Bioorg Med Chem Lett, 2022).

Square brackets hold non-standard residues; d marks the D form. Peptide text beside a SMILES is read from it. * marks the point of attachment. Nle = CCCC[C@H](N)C(=O)O; Cbz = O=C(OCc1ccccc1)*

Broadly, the IC50 is the point on the concentration scale where inhibition reaches its midpoint. As a reminder, the inhibition is the share of the control response that was lost under treatment. Low values mean little suppression, high ones strong suppression.

The target of one experiment is Replicase polyprotein 1ab (Severe acute respiratory syndrome coronavirus 2, UniProt P0DTD1). In words: Inhibition of SARS-CoV-2 main protease expressed in Escherichia coli using DABCYL-KTSAVLQ1SGFRKM-E(EDANS)-NH2 peptide as substrate incubated for 30 mins by FRET based assay. The procedure, abridged:
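Same FRET set-up with varied inhibitor concentrations: 50 nM Mpro, 10 μM substrate, Tris-HCl/NaCl/EDTA/DTT buffer, pH 7.3, room temperature, read every 2.5 min for 1 h. Initial slopes from first 20 min, % inhibition vs DMSO. IC50 by nonlinear regression, three-parameter dose–response inhibition model. Triplicates, mean ± SD.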
Molecule `CCCCCCCCCCCCCCCc1cccc(O)c1C(=O)O` [ANACARDIC ACID] yielded an IC50 of 6.8 µM.

In the case of `O=C1CC(=O)c2c(Cl)c(Cl)c(Cl)c(Cl)c21`, the IC50 worked out at 138 µM.

The molecule `CC(=O)Cc1cc(=O)c2c(C)cc(O)c([C@@H]3O[C@H](CO)[C@@H](O)[C@H](O)[C@H]3O)c2o1` returned an IC50 of 38.9 µM.

`COc1cc(C)c2c(=O)cc(C[C@@H](C)O)oc2c1[C@@H]1O[C@H](CO)[C@@H](O)[C@H](O)[C@H]1OC(=O)/C=C/c1ccc(O)cc1` had an IC50 of 125 µM.

The target in another experiment is Replicase polyprotein 1ab (Severe acute respiratory syndrome coronavirus 2) (UniProt P0DTD1). In words: Inhibition of SARS-CoV-2 main protease expressed in Escherichia coli using DABCYL-KTSAVLQ1SGFRKM-E(EDANS)-NH2 peptide as substrate at 100 uM incubated for 30 mins by FRET based assay relative to control. The essentials: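 Started by adding substrate–inhibitor mix to enzyme. Ex 360/Em 460 nm every 2.5 min for 1 h. Initial velocity from first 20 min, substrate background subtracted, % inhibition vs DMSO control. Triplicate, mean ± SD.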
For the molecule `CCCCCCCCCCCCCCCc1cccc(O)c1C(=O)O` [ANACARDIC ACID], the inhibition is 96.1%.

Regarding `O=C(O)/C(S)=C/c1c[nH]c2ccc(F)cc12`, the inhibition was 71.5%.

Take `CC(=O)O/N=C1\C(=O)N(Cc2cc(Cl)ccc2Cl)c2ccc(Cl)cc21`: the inhibition was determined as 61.4%.

With `O=C1CC(=O)c2c(Cl)c(Cl)c(Cl)c(Cl)c21`, the inhibition was found to be 94.2%.

`CC(NC(=O)[C@H](Cc1ccccc1)NC(=O)OCc1ccccc1)C(=O)CF` (stereo partly specified) came in with an inhibition of 90.1%.

Turning to `Cn1cc(/C=C/C(=O)c2cccc(F)c2)cc1/C=C/C(=O)NO`, the inhibition stood at 51.4%.

In turn, `CCCC[C@@H](C=O)NC(=O)[C@H](CC(C)C)NC(=O)[C@H](CC(C)C)NC(C)=O` (Ac-Leu-Leu-[Nle]-aldehyde) yielded an inhibition of 95.2%.

Regarding `CCCC[C@@H](C=O)NC(=O)[C@H](CC(C)C)NC(=O)OCc1ccccc1`, the inhibition was determined as 97.2%.

In turn, `CCC[C@H](NC(=O)[C@@H]1[C@H]2CCC[C@H]2CN1C(=O)[C@@H](NC(=O)[C@@H](NC(=O)c1cnccn1)C1CCCCC1)C(C)(C)C)C(=O)C(=O)NC1CC1` gave an inhibition of 88.8%.

Molecule `CSCC[C@@H](C=O)NC(=O)[C@H](CC(C)C)NC(=O)[C@H](CC(C)C)NC(C)=O` (Ac-Leu-Leu-Met-aldehyde) returned an inhibition of 99.8%.

With `CC(C)C[C@H](NC(=O)[C@H](Cc1ccccc1)C[C@@H](O)[C@H](Cc1ccccc1)NC(=O)OC(C)(C)C)C(=O)N[C@@H](Cc1ccccc1)C(N)=O`, the inhibition is 65%.

As to `C=C[C@H]1C[C@]1(NC(=O)[C@@H]1C[C@@H](Oc2ncc(OC)c3ccc(Cl)cc23)CN1C(=O)[C@@H](NC(=O)OC(C)(C)C)C(C)(C)C)C(=O)NS(=O)(=O)C1CC1`, the inhibition was 49.4%.

`Nc1ccccc1NC(=O)c1ccc(CNc2nccc(-c3cccnc3)n2)cc1`: the inhibition was found to be 66.7%.

`CCOC(=O)C[C@H](NC(=O)[C@@H](NC(=O)[C@H](CCC(=O)OC)NC(=O)[C@H](CC(=O)OCC)NC(=O)OCc1ccccc1)C(C)C)C(=O)CF` returned an inhibition of 100%.

The molecule `Cc1coc2c1C(=O)C(=O)c1c-2ccc2c1CCCC2(C)C` gave an inhibition of 53.9%.

As to `CC(C)(C)C1NC(=O)O[C@@H]2CCC[C@H]2OC/C=C/C(F)(F)c2nc3ccccc3nc2O[C@@H]2C[C@@H](C(=O)N[C@]3(C(=O)NS(=O)(=O)C4(C)CC4)C[C@H]3C(F)F)N(C2)C1=O` (stereo partly specified), the inhibition came out at 51.7%.

As for `COc1cc(C)c2c(=O)cc(CC(C)=O)oc2c1[C@@H]1O[C@H](CO)[C@@H](O)[C@H](O)[C@H]1OC(=O)/C=C/c1ccc(O)cc1`, the inhibition came out at 60.5%.

In turn, `CC(=O)Cc1cc(=O)c2c(C)cc(O)c([C@@H]3O[C@H](CO)[C@@H](O)[C@H](O)[C@H]3O)c2o1` registered an inhibition of 80.1%.

With `CC(C)C[C@@H](C=O)NC(=O)[C@H](CC(C)C)NC(=O)[C@H](CC(C)C)NC(=O)OCc1ccccc1` (Cbz-Leu-Leu-Leu-aldehyde), the inhibition amounted to 99%.

On to `CCCC(NC(=O)C(CC(C)C)NC(=O)OCc1ccccc1)C(=O)C(=O)NCc1ccccn1` (stereo unspecified), for which the inhibition worked out at 98.3%.

Take `CC1=C(O)C(=O)C=C2C1=CC=C1[C@@]2(C)CC[C@@]2(C)[C@@H]3C[C@](C)(C(=O)O)CC[C@]3(C)CC[C@]12C`: the inhibition is 57.7%.

Consider `CC(=O)N[C@@H](CC(C)C)C(=O)N[C@@H](CC(C)C)C(=O)N[C@H](C=O)CCCNC(=N)N`, for which the inhibition stood at 59%.

`CC(NC(=O)Cc1cc(F)cc(F)c1)C(=O)NC1C(=O)N(C)c2ccccc2-c2ccccc21` (stereo unspecified) yielded an inhibition of 53.8%.

Regarding `Cc1c(O)cccc1C(=O)N[C@@H](CSc1ccccc1)[C@H](O)CN1C[C@H]2CCCC[C@H]2C[C@H]1C(=O)NC(C)(C)C`, the inhibition is 56.1%.

`CC(C)(C)NC(=O)N[C@H](C(=O)N1C[C@H]2[C@@H]([C@H]1C(=O)NC(CC1CCC1)C(=O)C(N)=O)C2(C)C)C(C)(C)C` (stereo partly specified) came in with an inhibition of 97.4%.

`COc1cc(C)c2c(=O)cc(C[C@@H](C)O)oc2c1[C@@H]1O[C@H](CO)[C@@H](O)[C@H](O)[C@H]1OC(=O)/C=C/c1ccc(O)cc1` gave an inhibition of 72.6%.

Turning to `Cc1cc(C(=O)CN2CCCC2)c(C)n1-c1ccc(F)cc1`, the inhibition was determined as 54.8%.
